Test results as given in ChEMBL document CHEMBL5149988, “Structure-Based Design of Selective Salt-Inducible Kinase Inhibitors” (J Med Chem, 2021).

Experiment: Metabolic stability in Sprague-Dawley rat liver microsomes assessed as parent compound remaining incubated for 1 hrs by HPLC analysis
Assay type: ADME, Microsome
Settings: read-out: Stability
How it was run: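 Rat (Sprague-Dawley) activated liver microsome mix; compound incubated at 37 °C and sampled at 0, 15, 30 and 60 min. Unmetabolized parent quantified by HPLC.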

CNc1ncc2cc(-c3ccc(-c4ncccc4F)cc3Cl)c(=O)n(C[C@H]3OC[C@H](N)CO3)c2n1
remaining at 1 h: > 90%
